Screening results deposited in PubChem BioAssay by The Scripps Research Institute Molecular Screening Center.
The list is not random: actives were taken first. Their share in the collection is about 1.8%.
CHRM5 PAM – human M5 muscarinic receptor positive allosteric modulators, primary screen, CHO-K1 cells, Fluo-8 calcium fluorescence. activation, % at 3 µM. CHO-K1 hM5, ACh EC20 PAM; 0% = ACh EC20, 100% = ACh EC100. 0.3% of 360,000 active. AID 624038, 2012. Muscarinic acetylcholine receptor M5 (Homo sapiens), P08912;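 active means activation above the run cutoff, the mean activation of all test compounds plus 3 SD, cut at about 18% in these data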
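Replicates: One well per compound, no replicates | System: Human M5 receptor in CHO-K1 cells | Benchmarks: Low control EC20 acetylcholine (0%), high control EC100 acetylcholine (100%) | Probe or stimulus: Acetylcholine, EC20 level | Times: Fluo-8 loading 80 min at 37 °C plus 30 min room temperature | Signal: Intracellular calcium via Fluo-8 fluorescence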
CHRM4 antagonist – human M4 muscarinic receptor antagonists, primary screen, CHO cells, Fluo-8 calcium fluorescence. 0.73% of 360,000 active. inhibition, % at 3 µM. Muscarinic acetylcholine receptor M4 (Homo sapiens), P08173. CHO-hM4 cells, ACh EC80;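 active means inhibition above its plate's cutoff, the mean inhibition of sample wells plus 3 SD, cut at about 27% in these data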
Target sequence (P08173 whole entry, looked up): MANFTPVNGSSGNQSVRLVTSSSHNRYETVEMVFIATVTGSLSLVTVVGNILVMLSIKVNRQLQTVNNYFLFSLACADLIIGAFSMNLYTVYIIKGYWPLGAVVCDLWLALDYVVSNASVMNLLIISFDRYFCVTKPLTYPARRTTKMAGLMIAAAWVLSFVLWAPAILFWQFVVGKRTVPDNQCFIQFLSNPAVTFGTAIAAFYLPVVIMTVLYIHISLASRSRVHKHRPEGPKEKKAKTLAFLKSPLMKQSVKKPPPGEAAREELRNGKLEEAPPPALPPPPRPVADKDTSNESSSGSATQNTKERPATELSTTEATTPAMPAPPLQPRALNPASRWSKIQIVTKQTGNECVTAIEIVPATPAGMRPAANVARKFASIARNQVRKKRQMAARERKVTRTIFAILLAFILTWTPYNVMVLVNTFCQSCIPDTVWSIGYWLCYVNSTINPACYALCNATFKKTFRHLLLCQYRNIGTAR
M5 antag – human M5 muscarinic receptor antagonists, primary screen, CHO cells, Fluo-8 calcium fluorescence | 0.59% of 360,000 active | CHO-hM5 cells, ACh EC80 | Muscarinic acetylcholine receptor M5 (Homo sapiens), P08912 | inhibition, % at 3 µM;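 active means inhibition above a per-plate cutoff, the mean of that plate's test compounds plus 3 SD, cut at about 27% in these data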
CHRM4 agonist – human M4 muscarinic receptor agonists, primary screen, CHO-K1 cells, Fluo-8 calcium fluorescence; CHO-K1 hM4/Gqi5; vehicle 0%, full acetylcholine response 100%; 0.14% of 360,000 active; activation, % at 3 µM; AID 624127, 2012; Muscarinic acetylcholine receptor M4 (Homo sapiens), P08173;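 active means activation above the run mean over all test wells plus 3 SD, cut at about 32% in these data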;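 further: peak over basal fluorescence ratio per well then scaled between controls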
M5 ag – human M5 muscarinic receptor agonists, primary screen, CHO-K1 cells, Fluo-8 calcium fluorescence | activation, % at 3 µM | 0.19% of 360,000 active | Muscarinic acetylcholine receptor M5 (Homo sapiens), P08912 | CHO-K1 hM5 cells; 0% DMSO wells, 100% maximal acetylcholine response;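 active means activation above the run's mean over test compounds plus 3 SD, cut at about 23% in these data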;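 further: signal is peak over basal fluorescence ratio across the kinetic read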
M4 PAM – human M4 muscarinic receptor positive allosteric modulators, primary screen, CHO-K1 cells, Fluo-8 calcium fluorescence. CHO-K1 hM4/Gqi5, ACh EC20; 0% = ACh EC20, 100% = maximal ACh. Muscarinic acetylcholine receptor M4 (Homo sapiens), P08173. 0.4% of 360,000 active. activation, % at 3 µM. AID 624126, 2012;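 active means activation above its plate's cutoff, the mean activation of sample wells plus 3 SD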
Numbers stand for hits; – = inactive.

SMILES	CHRM5 PAM	CHRM4 antagonist	M5 antag	CHRM4 agonist	M5 ag	M4 PAM
COc1ccc(NC(=O)COc2ccccc2Cc2ccccc2)cc1S(N)(=O)=O	–	–	29.9	–	–	–
CCOc1cc(/C=N/NC(=O)Cc2ccc(C(F)(F)F)cc2[N+](=O)[O-])c(Br)cc1OC	22	–	–	–	–	–
Cc1cc(N2C(=O)c3ccc(C(=O)Nc4ccccc4O)cc3C2=O)no1	–	–	27.6	–	–	–
c1csc(CNc2nc(NCC3CCCCC3)c3sccc3n2)c1	–	27	–	–	–	–
COc1ccc(N2CCN(C(=O)COC(=O)/C=C/c3ccc(OC(F)F)cc3)CC2)cc1	–	–	–	–	–	23
CC1(C(=O)NS(=O)(=O)c2ccccc2Cl)CCN1C(=O)CC1CCCC1 (stereo not given)	–	–	–	–	–	15.0
C[C@@H]1CN([C@@H](C)CO)C(=O)c2cc(Br)cnc2O[C@H]1CN(C)C(=O)Nc1ccc(F)cc1	–	–	–	–	–	–
CCc1ccc(N2CC(O)(c3cccs3)[N+]3=C2SCCC3)cc1 (stereo not given)	–	–	33.2	–	–	–
O=C(Cc1ccc(F)cc1)Nc1ccc(Cl)cn1	49	–	30	–	–	15
O=C(c1cccc(Cl)c1)C1CCCN(C(=O)c2ccoc2)C1 (stereo not given)	–	–	39	–	–	–
COc1cccc(C(=O)COC(=O)CCCC(=O)NC2CCCCC2)c1	–	–	–	–	–	–
O=C1C=CC2(O[C@H](c3ccccc3)[C@@H](c3ccccc3)O2)[C@H](Sc2ccccc2O)C1	–	56.9	–	–	–	–
CCn1c(SCC(=O)c2cc(C)n(CC3CCCO3)c2C)nc2ccccc21 (stereo not given)	–	–	–	–	–	–
NS(=O)(=O)c1ccc(NC(=S)NCCc2ccccc2)cc1	–	–	–	–	–	–
CCN1CCC[C@H]1CNCCCn1cnc2c(SC)ncnc21	–	–	–	–	–	–
CCCc1cc(=O)[nH]c(SCC(=O)N(C)CC(=O)Nc2ccc(C)cc2)n1	23	–	–	–	–	26
CC(=O)Nc1ccc2c(c1)ncn2-c1ccc(C)cc1	–	–	–	–	–	–
O=C(NCc1cc(C(F)(F)F)cc(C(F)(F)F)c1)c1cc(-c2cc(F)ccc2OCC2CCCO2)n[nH]1 (stereo not given)	–	–	–	–	–	–
c1ccc(CNc2nc(NCc3cccs3)nc3ccsc23)cc1	–	–	42	40	–	–
O=C(NCc1ccccc1)c1ccc(CN2CCOCC2)cc1	–	–	–	–	–	–
CCCCN(CCCC)/C(N)=N/c1nc(C)cc(C)n1	–	–	–	–	–	–
CCN1CCN(c2ccc(S(=O)(=O)N3CCCCC3)cc2NC(=O)Cc2ccccc2)CC1	–	–	–	–	–	–
O=C(CCn1ccc2cc(S(=O)(=O)N3CCCC3)ccc21)NCCc1ccccc1	26	–	29	–	–	–
CCc1ccc2[nH]c(C(=O)Nc3ccc(C)c(F)c3)cc2c1	–	–	–	–	–	–
O=C(COC(=O)COc1ccccc1)Nc1ccc(Br)cc1Br	–	–	–	–	–	–
SMILES	CHRM5 PAM	CHRM4 antagonist	M5 antag	CHRM4 agonist	M5 ag	M4 PAM
CC1CCCCC12NC(=O)N(CC(=O)Nc1ccc3[nH]c(=O)[nH]c3c1)C2=O (stereo not given)	–	–	–	–	–	–
O=C(CCc1nnc2n(Cc3ccc(Cl)cc3)c(=O)c3ccccc3n12)NCCN1CCCC1	–	–	–	–	–	–
O=C(NCc1ccccc1)c1ccc(CS(=O)(=O)c2ccc(Br)cc2)o1	–	–	–	–	–	–
CCOC(=O)c1ccc(N(C(=O)c2cnccn2)C(C(=O)NC2CCCCC2)c2cn(C)nc2C)cc1 (stereo not given)	–	–	–	–	–	–
CN1CCc2nc3ccc(Cl)cc3c(-c3ccccc3Cl)c2C1	–	69.6	65.7	–	–	–
CN(C)Cc1cc(C(F)(F)F)ccc1C(O)(c1ccccc1)c1ccccc1	–	57.3	75.4	–	–	–
Cc1ccc(CC2C(=O)N(c3ccc(C)cc3)C(=O)C2C)cc1 (stereo not given)	–	–	–	–	–	–
OC(CNCC#Cc1ccccc1)c1ccccc1 (stereo not given)	–	–	–	–	–	–
COc1cc(C(=O)O)nc2ccc([N+](=O)[O-])cc12	–	–	–	–	–	–
COc1ccc(CN2CCC(C(=O)c3cccc(Cl)c3)CC2)cc1	–	–	–	–	–	–
COc1cc2c(cc1OC)CN(C(=O)C1CCCN1S(=O)(=O)c1ccc(F)cc1)CC2 (stereo not given)	–	–	–	–	–	17
CCOC(=O)c1sc(NNC(=O)c2ccc(F)cc2)nc1C	25	–	–	–	–	–
CN(C)C(C)(C)C#CCCCCC#CC(C)(C)N(C)C	–	–	–	–	–	–
O=c1c2ccccc2oc2nc(-c3ccco3)n(Cc3ccccc3)c(=O)c12	37	–	–	–	–	–
CN(C)c1ccc(/C=C(/C#N)C(=O)Nc2nc3c(s2)CCN(Cc2ccccc2)C3)cc1	–	–	–	–	49	–
COc1ccc2c(c1OC)C(=O)N1C2SC[C@H]1C(=O)NC1CCCCC1 (stereo not given in full)	–	–	–	–	38	–
O=C(NCc1ccccc1)C(c1cc2ccccc2o1)n1c(=O)c(-c2cc3ccccc3[nH]2)nc2ccccc21 (stereo not given)	–	–	–	–	–	–
COc1ccccc1CNc1ncnc2sccc12	–	–	27.3	–	–	–
COc1ccccc1N=C1NC(=O)/C(=C/c2ccc(N(C)C)cc2)S1	–	–	36.0	–	51.4	–
COc1ccc(C(c2nnnn2-c2ccc(OC)cc2)N2CCN(C/C=C/c3ccccc3)CC2)cc1 (stereo not given)	–	–	51	–	–	–
Cc1ccc(CNC(=O)[C@H](Cc2ccccc2)NC(=O)C2CCNCC2)cc1	–	–	–	–	–	–
Cn1cnc(S(=O)(=O)N2CCN(C(c3ccc(F)cc3)c3ccc(F)cc3)CC2)c1	–	–	–	–	–	–
Cc1cc(C)cc(N(CCC#N)C(=O)COC(=O)C2CCN(c3ccc(C(F)(F)F)cn3)CC2)c1	–	–	–	–	–	–
